pEC50: −log10 of the molar value. Calls of active or inactive are those of the source. No cut-off for these calls is given here.
Legend:
[1] = target: Replicase polyprotein 1ab (Human coronavirus 229E) (UniProt P0C6X1); test: Inhibition of nsp15 in Human coronavirus 229E infected in human embryonic lung fibroblast cells assessed as reduction in viral RNA synthesis at early stage of RNA synthesis at 15 uM treated 6 hrs post infection by RT-qPCR based time-of-addition assay; type: cell-based
Summary of the method: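 Confluent HEL cells infected with HCoV-229E (MOI 100). Compound at 15 μM was added at -0.5 to 8 h p.i. At 16 h p.i. cells were washed with ice-cold PBS and lysed on ice, then heated 10 min at 75 °C and DNase-treated. Viral RNA was measured by one-step RT-qPCR against the N gene, using a plasmid standard for absolute copies. Values are relative to the no-compound virus control, from two independent experiments.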

[2] = system: Reovirus sp.; test: Antiviral activity against Reovirus-1; type: functional, organism-based
[3] = Antiviral activity against Human coronavirus 229E harboring reverse engineered EndoU-deficient H250A mutant infected in human embryonic lung fibroblast cells assessed as fold reduction in virus yield measured up to 40 uM; type: functional; settings: dose microM <=40
Summary of the method: (§1)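 Virus yield assay in confluent HEL cells. Serial compound dilutions were added, and cells were infected at MOI 100 with wild-type, EndoU-deficient (H250A nsp15) or passage-selected (K60R or T66I nsp15) HCoV-229E. After 4 h at 35 °C, the inoculum was removed and compound re-added. Supernatant was lysed at 3 days p.i. and N-gene RNA copies measured by one-step RT-qPCR. Results are fold reduction versus the no-compound control, from three independent experiments.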

[4] = system: Human respirovirus 3; test: Antiviral activity against Parainfluenza-3 virus; type: functional, organism-based
[5] = system: Human immunodeficiency virus; test: Antiviral activity against HIV; type: functional, organism-based
[6] = system: Punta Toro virus; test: Antiviral activity against Punta Toro virus; type: functional, organism-based
[7] = system: Sindbis virus; test: Antiviral activity against Sindbis virus; type: functional, organism-based
[8] = system: Yellow fever virus; test: Antiviral activity against Yellow fever virus; type: functional, organism-based
[9] = (§2) Antiviral activity against Human coronavirus 229E infected in human embryonic lung fibroblast cells assessed as reduction in virus-induced cytopathic effect incubated for 5 days by MTS cell viability assay; type: functional, cell-based; settings: 120 h
Summary of the method: (§3)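 Confluent HEL cell cultures given serial compound dilutions together with HCoV-229E at MOI 100 and held 5 days at 35 °C. Virus-induced CPE was scored by microscopy. MTS reagent was then added and absorbance at 490 nm read 24 h later. EC50 was taken from the MTS or microscopic read-out and CC50 from MTS. SI = CC50/EC50, both by MTS. Mean ± SEM of three independent experiments.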

[10] = system: Influenza A virus; test: Antiviral activity against Influenza virus; type: functional
[11] = system: Human adenovirus 2; test: Antiviral activity against Adenovirus; type: functional
[12] = system: Vaccinia virus; test: Antiviral activity against Vaccinia virus; type: functional, organism-based; settings: Orthopoxvirus vaccinia
[13] = system: Vesicular stomatitis virus; test: Antiviral activity against Vesicular stomatitis virus; type: functional, organism-based
[14] = system: Coxsackievirus B4; test: Antiviral activity against Coxsackie B4 virus; type: functional, organism-based
[15] = system: Respiratory syncytial virus; test: Antiviral activity against Respiratory syncytial virus; type: functional, organism-based
[16] = target: Replicase polyprotein 1ab (Human coronavirus 229E) (UniProt P0C6X1); test: Inhibition of nsp15 in wild type Human coronavirus 229E infected in human embryonic lung fibroblast cells assessed as reduction in virus yield; type: cell-based
Summary of the method: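 Confluent HEL cells (or semiconfluent 16HBE) with serial compound dilutions, infected with wild-type HCoV-229E at MOI 100. After 4 h at 35 °C the inoculum was removed and compound re-added. Supernatants were taken at 3 days p.i., lysed, and heated 10 min at 75 °C. Three independent experiments.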

[17] = system: Fibroblast; test: Inhibition of nsp15 T66I drug-resistant mutant in Human coronavirus 229E infected in human embryonic lung fibroblast cells assessed as reduction in virus yield; type: cell-based; summary of the method: as §1
[18] = Antiviral activity against Human coronavirus 229E infected in human embryonic lung fibroblast cells assessed as reduction in virus-induced cytopathic effect incubated for 5 days by microscopy; type: functional, cell-based; settings: 120 h; summary of the method: as §3
[19] = system: SARS-CoV-2; test: Antiviral activity against SARS-CoV-2 infected in eGFP expressing Vero E6 cells assessed as reduction in virus-induced cytopathic effect cells pretreated for 24 hrs measure after 4 days post infection by MTS cell viability assay; type: functional, organism-based; settings: Severe acute respiratory syndrome coronavirus 2
[20] = Cytotoxicity against mock-infected human embryonic lung fibroblast cells incubated for 5 days by MTS assay; type: cell-based; settings: time 5 day; summary of the method: as §3
[21] = as §2, with “Selectivity index, ratio of CC50 for cytotoxicity against mock-infected human embryonic lung fibroblast cells incubated for 5 days by MTS assay to EC50 for antiviral” for “Antiviral”; type: toxicity, cell-based; settings: time 5 day, read-out: Ratio CC50/EC50; summary of the method: as §3
[22] = system: Herpes simplex virus unknown type; test: Antiviral activity against Herpes simplex virus; type: functional
[23] = system: Fibroblast; test: Inhibition of nsp15 K60R drug-resistant mutant in Human coronavirus 229E infected in human embryonic lung fibroblast cells assessed as reduction in virus yield; type: cell-based; summary of the method: as §1
[24] = target: Replicase polyprotein 1ab (Human coronavirus 229E) (UniProt P0C6X1); test: Inhibition of nsp15 in Human coronavirus 229E infected in human embryonic lung fibroblast cells assessed as reduction in viral RNA synthesis at early stage of RNA synthesis at 6.3 uM treated 6 hrs post infection by RT-qPCR based time-of-addition assay; type: cell-based

Compound	Activity [2]	Activity [4]	Activity [5]	Activity [6]	Activity [7]	Activity [8]	pEC50 [9]	Activity [10]	Activity [11]	Activity [12]	Activity [13]	Activity [14]	Activity [15]	pEC50 [18]	CC50 at 120 h [20]	selectivity ratio at 120 h [21]	Activity [22]	also measured
C=C(C)[C@@H]1CC[C@]2(C(=O)O)CC[C@]3(C)[C@H](CC[C@@H]4[C@@]5(C)Cc6nnn([C@@H](C)c7ccccc7)c6C(C)(C)[C@@H]5CC[C@]43C)[C@@H]12	inactive	inactive	inactive	inactive	inactive	inactive	6.19	inactive	inactive	inactive	inactive	inactive	inactive	6.22	49 µM	76	inactive	Activity [1]: Active; fold change (FC) [3]: 23; fold change (FC) [16]: 1480; Activity [17]: inactive; Activity [19]: Active; EC99 [23]: 2.9 µM
N#C[C@@]1(c2ccc3c(N)ncnn23)O[C@H](CO)[C@@H](O)[C@H]1O [GS-441524]							5.64							5.49	> 100 µM	> 44		Activity [17]: Active; EC99 [23]: > 40 µM
CC(C)[C@@H]1CC[C@]2(C(=O)O)CC[C@]3(C)[C@H](CC[C@@H]4[C@@]5(C)Cc6nnn([C@@H](C)c7ccccc7)c6C(C)(C)[C@@H]5CC[C@]43C)[C@@H]12	inactive	inactive	inactive	inactive	inactive	inactive	4.89	inactive	inactive	inactive	inactive	inactive	inactive	5.21	> 99 µM	> 7.6	inactive	Activity [19]: Active
CO/C1=C\C(C)=C\[C@@H](C)[C@@H](O)[C@@H](C)C/C(C)=C/C=C/[C@H](OC)[C@@H]([C@@H](C)[C@@H](O)[C@H](C)[C@@]2(O)C[C@@H](O)[C@H](C)[C@@H](C(C)C)O2)OC1=O																		Activity [24]: Active
C=C(C)[C@@H]1CC[C@]2(C(=O)O)CC[C@]3(C)[C@H](CC[C@@H]4[C@@]5(C)Cc6nnn(CCc7c[nH]c8ccc(OC)cc78)c6C(C)(C)[C@@H]5CC[C@]43C)[C@@H]12	inactive	inactive	inactive	inactive	inactive	inactive	6.06	inactive	inactive	inactive	inactive	inactive	inactive	6.52	8.9 µM	10	inactive	
C=C(C)[C@@H]1CC[C@]2(C(=O)O)CC[C@]3(C)[C@H](CC[C@@H]4[C@@]5(C)Cc6nnn(Cc7cccc8[nH]ccc78)c6C(C)(C)[C@@H]5CC[C@]43C)[C@@H]12	inactive	inactive	inactive	inactive	inactive	inactive	7.04	inactive	inactive	inactive	inactive	inactive	inactive	7.00	2.4 µM	27	inactive	
C=C(C)[C@@H]1CC[C@]2(C(=O)O)CC[C@]3(C)[C@H](CC[C@@H]4[C@@]5(C)Cc6nnn(Cc7ccc(C)cc7)c6C(C)(C)[C@@H]5CC[C@]43C)[C@@H]12	inactive	inactive	inactive	inactive	inactive	inactive	5.21	inactive	inactive	inactive	inactive	inactive	inactive	5.48	57 µM	9	inactive	
C=C(C)[C@@H]1CC[C@]2(C(=O)O)CC[C@]3(C)[C@H](CC[C@@H]4[C@@]5(C)Cc6nnn(Cc7ccncc7)c6C(C)(C)[C@@H]5CC[C@]43C)[C@@H]12	inactive	inactive	inactive	inactive	inactive	inactive	5.60	inactive	inactive	inactive	inactive	inactive	inactive	5.62	17 µM	7	inactive	
C=C(C)[C@@H]1CC[C@]2(C(=O)O)CC[C@]3(C)[C@H](CC[C@@H]4[C@@]5(C)Cc6nn[nH]c6C(C)(C)[C@@H]5CC[C@]43C)[C@@H]12	inactive	inactive	inactive	inactive	inactive	inactive	5.37	inactive	inactive	inactive	inactive	inactive	inactive	5.47	8.3 µM	1.9	inactive	
C=C(C)[C@@H]1CC[C@]2(C(=O)O)CC[C@]3(C)[C@H](CC[C@@H]4[C@@]5(C)Cc6nnn(CCc7c[nH]c8ccccc78)c6C(C)(C)[C@@H]5CC[C@]43C)[C@@H]12	inactive	inactive	inactive	inactive	inactive	inactive	6.25	inactive	inactive	inactive	inactive	inactive	inactive	6.62	3.2 µM	6	inactive	
C=C(C)[C@@H]1CC[C@]2(C(=O)O)CC[C@]3(C)[C@H](CC[C@@H]4[C@@]5(C)Cc6nnn(Cc7ccc8c(c7)OCO8)c6C(C)(C)[C@@H]5CC[C@]43C)[C@@H]12	inactive	inactive	inactive	inactive	inactive	inactive	5.72	inactive	inactive	inactive	inactive	inactive	inactive	5.82	15 µM	8	inactive	
